Data set [1] deals with 5-hydroxytryptamine receptor 2B (Homo sapiens, UniProt P41595). Description: Inhibition of serotonin 5-HT2B (unknown origin). The method in brief: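 Radioligand binding selectivity screen was run at 10 μM, mean of three determinations. Where inhibition exceeded 50%, full concentration-displacement curves were run in triplicate and IC50 was obtained by nonlinear least-squares regression.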

Data set [2] is described as follows: Unbound plasma concentration in C57Bl/6 mouse administered for 11 days. In kind it is ADME, cell-free. As to conditions: 264 h, dose 3-100 mg/kg, time 11 day. Summed up:
(§1)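 Male C57Bl/6 mice, singly housed on a reversed 12 h light cycle, were fed diet formulated to give 3, 10, 30, 60 or 120 mg/kg/day (assumes 3 g/day intake) or untreated diet for 11 days. Body weight and food intake were monitored. Spontaneous locomotion and rearing were recorded over 60 min. On day 11, mice were euthanized 4, 8 or 24 h after dark onset and plasma and brain drug levels measured; n = 5 per group.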

Data set [3] can be described thus: Cmax in C57Bl/6 mouse at 10 mg/kg, po measured after 480 mins by LC-MS/MS analysis. In kind it is ADME, organism-based. To be noted: in vivo. Summed up:
(§2)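 Male C57Bl/6 mice (20-25 g) given a single IV dose (2 mg/kg) or oral dose (10 mg/kg). Blood was sampled at 5, 15, 30, 60, 120, 240, 360 and 480 min and plasma prepared by centrifugation. Plasma drug levels were measured by LC/MS/MS. Values are mean (CV%), N=3.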

Data set [4] is described as follows: Unbound brain concentration in C57Bl/6 mouse at 10 mg/kg, po administered for 1 hr. The data set is classed as ADME, organism-based. As to conditions: in vivo.
Data set [5] concerns the target T1, Mitogen-activated protein kinase kinase kinase 5 (Homo sapiens, UniProt Q99683).
T1 sequence (Q99683 whole entry): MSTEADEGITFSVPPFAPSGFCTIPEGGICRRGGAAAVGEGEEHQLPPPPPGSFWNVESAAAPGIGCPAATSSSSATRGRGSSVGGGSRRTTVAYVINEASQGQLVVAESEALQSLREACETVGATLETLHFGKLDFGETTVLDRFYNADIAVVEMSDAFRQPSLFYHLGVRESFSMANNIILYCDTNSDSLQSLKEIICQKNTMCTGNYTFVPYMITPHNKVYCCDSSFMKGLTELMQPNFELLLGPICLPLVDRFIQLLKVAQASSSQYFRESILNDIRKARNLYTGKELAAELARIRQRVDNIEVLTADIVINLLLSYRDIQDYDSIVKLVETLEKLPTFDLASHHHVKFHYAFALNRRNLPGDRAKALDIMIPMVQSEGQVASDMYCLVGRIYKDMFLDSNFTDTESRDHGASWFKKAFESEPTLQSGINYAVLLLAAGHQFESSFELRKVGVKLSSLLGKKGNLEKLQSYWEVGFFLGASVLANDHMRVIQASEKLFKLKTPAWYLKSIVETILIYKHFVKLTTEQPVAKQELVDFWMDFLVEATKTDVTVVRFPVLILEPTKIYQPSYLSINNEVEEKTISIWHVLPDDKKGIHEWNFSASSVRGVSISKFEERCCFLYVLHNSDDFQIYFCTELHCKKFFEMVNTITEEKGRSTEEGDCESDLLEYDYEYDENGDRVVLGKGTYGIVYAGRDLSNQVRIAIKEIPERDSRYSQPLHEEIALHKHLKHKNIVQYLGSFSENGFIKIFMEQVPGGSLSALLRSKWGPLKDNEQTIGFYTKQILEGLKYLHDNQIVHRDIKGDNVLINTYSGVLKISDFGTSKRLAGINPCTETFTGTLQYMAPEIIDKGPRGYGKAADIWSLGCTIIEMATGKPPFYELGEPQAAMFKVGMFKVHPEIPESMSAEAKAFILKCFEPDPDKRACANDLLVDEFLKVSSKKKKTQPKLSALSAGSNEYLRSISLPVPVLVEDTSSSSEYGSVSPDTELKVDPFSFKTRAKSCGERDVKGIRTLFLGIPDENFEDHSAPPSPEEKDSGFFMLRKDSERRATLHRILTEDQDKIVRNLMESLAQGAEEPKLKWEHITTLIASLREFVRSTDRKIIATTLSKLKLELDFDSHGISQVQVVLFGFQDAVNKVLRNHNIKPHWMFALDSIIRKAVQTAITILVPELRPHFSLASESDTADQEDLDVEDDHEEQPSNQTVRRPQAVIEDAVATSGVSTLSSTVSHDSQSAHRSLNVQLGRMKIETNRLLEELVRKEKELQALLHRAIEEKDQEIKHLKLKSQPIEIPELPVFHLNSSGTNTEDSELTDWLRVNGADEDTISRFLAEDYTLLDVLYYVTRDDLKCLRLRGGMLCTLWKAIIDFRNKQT
Description: Inhibition of MAP3K5 (unknown origin).

The nature of data set [6]: AUC in C57Bl/6 mouse at 10 mg/kg, po measured after 480 mins by LC-MS/MS analysis. The data set is classed as ADME, organism-based. To be noted: in vivo. The method in brief:
as §2

A short description of data set [7]: Effect on spontaneous locomotor activity in C57Bl/6 mouse assessed as rearing behaviour administered for 11 days by truScan photo beam activity system analysis. In kind it is toxicity. As to conditions: in vivo, 264 h, time 11 day. The method in brief: as §1
Data set [8] concerns the target Leucine-rich repeat serine/threonine-protein kinase 2 (Mus musculus) (UniProt Q5S006). Description: In vivo inhibition of LRRK2 in C57Bl/6 mouse brain assessed as reduction in pSer935 LRRK2 at 30 mg/kg administered for 11 days and measured for 4 to 24 hrs by Western blotting analysis. In kind it is functional, organism-based. As to conditions: time 11.0 day. The method in brief: (§3)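 Male C57Bl/6 mice, singly housed on a reversed light cycle. Fed drug diet targeted to 3, 10, 30, 60 or 120 mg/kg/day (assuming 3 g/day intake), or untreated diet, for 11 days. Killed 4, 8 or 24 h after dark-cycle onset, n = 5 per group. Cortex immunoblotted for pSer935/total LRRK2 and total LRRK2/GAPDH. Total LRRK2 detected with MJFF2 antibody.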
On the technique in general: A western blot detects proteins with antibodies after separation by electrophoresis.

For data set [9], the system named is Mus musculus. Briefly: Effect on behavioral changes in 14 weeks old MitoPark mouse striatum assessed as DOPAC level at 30 mg/kg/day by HPLC analysis. The data set is classed as functional. The method in brief:
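Striatum from MitoPark mice on diet targeting 30 mg/kg/day or vehicle diet (wild-type littermate controls) was homogenized by sonication in 0.1 M acid at 0.1 g/mL. Samples were held 60 min at 4 °C and centrifuged. Dopamine, DOPAC and HVA were measured by HPLC with electrochemical detection against a 3,4-DHBA internal standard and standard curves. Mean ± SEM.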

Data set [10] addresses Leucine-rich repeat serine/threonine-protein kinase 2 (Mus musculus) (UniProt Q5S006). Description: In vivo inhibition of LRRK2 in C57Bl/6 mouse brain assessed as inhibition of pSer935 LRRK2 administered for 11 days and measured after 24 hrs by Western blotting analysis. In kind it is functional, organism-based. As to conditions: dose 3-120 mg/kg, time 11.0 day. The method in brief:
as §3

Data set [11] concerns Mus musculus. Description: Effect on behavioral phenotype in MitoPark mouse at baseline assessed as higher rearing behavior at 30 mg/kg/day administered for 3 weeks and measured after 60 mins. In kind it is functional, organism-based. Summed up: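 MitoPark mice, 5 weeks old, were allocated by baseline 60-min LMA to untreated diet or diet targeting 30 mg/kg/day (reformulated every 3 weeks). Wild-type littermates received vehicle diet. Body weight and food intake were recorded weekly. 60-min LMA (distance, rearing) was run at 8, 11, 14 and 17 weeks of age.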

As a reminder, the pIC50 is −log10 of the IC50, conventionally taken in molar units. A lower pIC50 goes with a large IC50. A word on the Cmax: it is the highest concentration seen after dosing. Usually AUC stands for the area under the concentration-time curve, a measure of exposure. Lower therefore signals low exposure.

pIC50: −log10 of the molar value. Calls of active or inactive are those of the source. The rule behind the calls is not given here.

Sequence of Leucine-rich repeat serine/threonine-protein kinase 2 (Mus musculus) (Q5S006 whole entry): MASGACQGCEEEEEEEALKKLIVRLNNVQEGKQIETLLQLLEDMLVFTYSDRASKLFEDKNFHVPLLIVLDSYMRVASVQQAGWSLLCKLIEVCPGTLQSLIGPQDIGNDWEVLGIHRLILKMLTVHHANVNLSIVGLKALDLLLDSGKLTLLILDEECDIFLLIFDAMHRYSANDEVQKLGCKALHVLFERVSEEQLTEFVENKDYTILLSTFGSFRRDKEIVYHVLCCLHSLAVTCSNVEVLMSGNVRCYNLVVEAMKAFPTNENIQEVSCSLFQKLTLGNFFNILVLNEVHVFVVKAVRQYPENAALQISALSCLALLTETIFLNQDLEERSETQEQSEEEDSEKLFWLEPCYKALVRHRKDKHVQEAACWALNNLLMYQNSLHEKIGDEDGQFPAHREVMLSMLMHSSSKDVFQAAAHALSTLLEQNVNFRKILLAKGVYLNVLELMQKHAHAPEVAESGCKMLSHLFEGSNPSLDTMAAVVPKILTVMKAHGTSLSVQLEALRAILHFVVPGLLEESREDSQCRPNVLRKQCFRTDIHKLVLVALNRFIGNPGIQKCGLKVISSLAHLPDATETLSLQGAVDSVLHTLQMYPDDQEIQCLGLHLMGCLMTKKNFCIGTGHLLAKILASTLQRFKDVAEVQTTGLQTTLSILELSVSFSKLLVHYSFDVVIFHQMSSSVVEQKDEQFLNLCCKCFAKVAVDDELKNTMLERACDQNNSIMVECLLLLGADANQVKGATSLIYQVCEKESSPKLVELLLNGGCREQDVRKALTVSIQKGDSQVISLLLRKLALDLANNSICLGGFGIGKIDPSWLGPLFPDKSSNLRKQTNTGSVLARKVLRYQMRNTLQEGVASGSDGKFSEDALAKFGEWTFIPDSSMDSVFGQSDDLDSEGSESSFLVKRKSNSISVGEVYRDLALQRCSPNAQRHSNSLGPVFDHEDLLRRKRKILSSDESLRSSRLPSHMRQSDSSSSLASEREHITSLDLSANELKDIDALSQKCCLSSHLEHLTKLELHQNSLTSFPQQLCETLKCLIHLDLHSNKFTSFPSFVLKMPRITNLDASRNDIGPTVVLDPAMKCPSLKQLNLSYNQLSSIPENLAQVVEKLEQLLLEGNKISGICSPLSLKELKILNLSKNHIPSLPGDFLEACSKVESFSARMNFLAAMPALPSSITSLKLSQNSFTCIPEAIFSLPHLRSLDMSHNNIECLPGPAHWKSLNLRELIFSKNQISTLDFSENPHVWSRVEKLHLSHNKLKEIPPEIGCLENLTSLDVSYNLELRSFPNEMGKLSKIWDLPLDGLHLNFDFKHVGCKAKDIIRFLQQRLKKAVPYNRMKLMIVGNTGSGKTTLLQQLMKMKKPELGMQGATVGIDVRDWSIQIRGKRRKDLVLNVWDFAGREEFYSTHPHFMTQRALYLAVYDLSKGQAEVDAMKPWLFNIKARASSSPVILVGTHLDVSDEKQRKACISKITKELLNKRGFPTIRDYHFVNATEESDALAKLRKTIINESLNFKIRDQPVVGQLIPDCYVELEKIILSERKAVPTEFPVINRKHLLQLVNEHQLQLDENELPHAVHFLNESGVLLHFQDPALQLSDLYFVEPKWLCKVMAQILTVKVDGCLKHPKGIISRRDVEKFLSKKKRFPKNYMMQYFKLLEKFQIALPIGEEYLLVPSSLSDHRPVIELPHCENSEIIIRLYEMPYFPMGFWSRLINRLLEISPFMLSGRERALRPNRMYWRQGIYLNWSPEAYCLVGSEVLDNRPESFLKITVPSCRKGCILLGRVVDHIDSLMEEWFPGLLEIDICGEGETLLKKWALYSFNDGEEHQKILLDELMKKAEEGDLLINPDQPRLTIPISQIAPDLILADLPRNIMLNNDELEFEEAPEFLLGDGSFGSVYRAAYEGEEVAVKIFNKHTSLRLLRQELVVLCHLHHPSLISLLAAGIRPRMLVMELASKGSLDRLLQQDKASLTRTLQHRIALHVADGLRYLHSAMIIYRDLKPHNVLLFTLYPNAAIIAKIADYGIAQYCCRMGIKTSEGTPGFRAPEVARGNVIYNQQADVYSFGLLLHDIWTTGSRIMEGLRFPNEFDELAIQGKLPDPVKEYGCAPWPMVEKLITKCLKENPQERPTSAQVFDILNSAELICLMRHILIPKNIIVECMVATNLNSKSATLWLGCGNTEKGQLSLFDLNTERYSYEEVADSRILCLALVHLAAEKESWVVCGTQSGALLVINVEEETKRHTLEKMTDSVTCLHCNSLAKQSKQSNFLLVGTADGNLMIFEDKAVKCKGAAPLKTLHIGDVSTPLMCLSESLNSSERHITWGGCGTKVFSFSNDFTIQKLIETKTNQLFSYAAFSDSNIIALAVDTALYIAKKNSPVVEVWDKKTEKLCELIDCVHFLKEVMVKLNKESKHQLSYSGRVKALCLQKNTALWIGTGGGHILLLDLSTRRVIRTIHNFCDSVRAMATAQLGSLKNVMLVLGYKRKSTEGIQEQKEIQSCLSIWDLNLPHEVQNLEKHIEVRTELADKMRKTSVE
Sequence of 5-hydroxytryptamine receptor 2B (P41595 whole entry): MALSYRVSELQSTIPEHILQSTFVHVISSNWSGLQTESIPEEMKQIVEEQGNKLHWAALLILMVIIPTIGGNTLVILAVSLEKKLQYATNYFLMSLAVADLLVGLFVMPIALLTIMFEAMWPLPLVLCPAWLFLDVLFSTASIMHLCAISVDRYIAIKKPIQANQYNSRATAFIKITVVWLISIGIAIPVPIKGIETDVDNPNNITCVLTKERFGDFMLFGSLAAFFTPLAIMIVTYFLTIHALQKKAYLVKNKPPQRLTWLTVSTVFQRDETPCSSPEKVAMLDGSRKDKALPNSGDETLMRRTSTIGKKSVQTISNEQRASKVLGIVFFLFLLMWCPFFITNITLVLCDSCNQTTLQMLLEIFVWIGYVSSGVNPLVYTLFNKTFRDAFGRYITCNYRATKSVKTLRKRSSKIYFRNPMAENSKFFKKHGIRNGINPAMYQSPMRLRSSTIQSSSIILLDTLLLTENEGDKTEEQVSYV

`C[C@@H]1CN(c2cc(-c3n[nH]c4ccc(OC5(C)CC5)cc34)ncn2)C[C@H](C)O1` [MLi-2]: the pIC50 was 5.92 in [1] and 6.37 in data set [5]. Further, the “Drug uptake(free)” value in data set [2] is listed as “Dose-Dependent Effect”; in data set [4], 25.4 nM. Moreover, in [3], the Cmax stood at 298 nM. In [6], this molecule yielded an AUC at 8 h of 1.5 µM·h. Besides, the Activity result is reported as “Non-Toxic” in data set [7] and 7521 ng/g in [9]. Also, the inhibition result in data set [8] was “Active”. Besides, the inhibition result in data set [10] was “Dose-Dependent Effect”. Also, in [11], the result was Active.

Source of the values: ChEMBL document CHEMBL5653623 (J Pharmacol Exp Ther, 2015).
